Measurements from ChEMBL document CHEMBL5058577, “EUbOPEN Chemogenomics Library 2 (Multiplex)” (2022).

System: Fibroblast
Assay: Multiplex assay against human fibroblast
Type: toxicity, cell-based
In short: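 On a CQ1 microscope at 37°C and 5% CO2, live cells were imaged after compound addition. They had been stained at seeding with Hoechst33342, BioTracker Green Microtubule Cytoskeleton Dye, MitoTracker Red and Annexin V Alexa Fluor 680. CellPathfinder machine-learning gating assigned cells to Hoechst high-intensity objects or normal cells, normal cells to healthy, pyknosed or fragmented nuclei, and pyknosed cells to mitotic or apoptotic. Tubulin, mitochondrial-mass and membrane-permeability phenotypes are per cents of healthy-nucleus cells.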

[1] = 12 h, 1 µM, compound concentration 1 uM, replicate 1
[2] = 12 h, 1 µM, compound concentration 1 uM, replicate 2
[3] = 12 h, 10 µM, compound concentration 10 uM, replicate 1
[4] = 12 h, 10 µM, compound concentration 10 uM, replicate 2
[5] = 24 h, 1 µM, compound concentration 1 uM, replicate 1
[6] = 24 h, 1 µM, compound concentration 1 uM, replicate 2
[7] = 24 h, 10 µM, compound concentration 10 uM, replicate 1
[8] = 24 h, 10 µM, compound concentration 10 uM, replicate 2
[9] = 48 h, 1 µM, compound concentration 1 uM, replicate 1
[10] = 48 h, 1 µM, compound concentration 1 uM, replicate 2
[11] = 48 h, 10 µM, compound concentration 10 uM, replicate 1
[12] = 48 h, 10 µM, compound concentration 10 uM, replicate 2

COC[C@@H](c1ccc(C(F)(F)F)cc1)N1CCN(C2(C)CCN(C(=O)c3c(C)ncnc3C)CC2)C[C@@H]1C.O=C(O)/C=C\C(=O)O [VICRIVIROC MALEATE]
Population Apoptotic (%) [1]: 36% | Population Fragmented Nuclei (%) [1]: 23% | Population Healthy Nuclei (%) [1]: 53% | Population Hoechst High Intensity Objects (%) [1]: 4% | Population Membrane Permeable-Phenotype (%) [1]: 2% | Population Mitochondria Different-Phenotype (%) [1]: 11% | Population Mitotic Cells (%) [1]: 63% | Population Normal (%) [1]: 95% | Population Pyknosed Nuclei (%) [1]: 22% | Population Tubulin-Different-Phenotype (%) [1]: 16% | Total Cell Count [1]: 138 | Population Healthy Nuclei (%) [2]: 51% | Population Membrane Permeable-Phenotype (%) [2]: 5% | Population Mitochondria Different-Phenotype (%) [2]: 13% | Population Pyknosed Nuclei (%) [2]: 25% | Population Tubulin-Different-Phenotype (%) [2]: 41% | Total Cell Count [2]: 190 | Population Apoptotic (%) [3]: 58% | Population Fragmented Nuclei (%) [3]: 26% | Population Healthy Nuclei (%) [3]: 59% | Population Hoechst High Intensity Objects (%) [3]: 17% | Population Membrane Permeable-Phenotype (%) [3]: 2% | Population Mitochondria Different-Phenotype (%) [3]: 4% | Population Mitotic Cells (%) [3]: 41% | Population Normal (%) [3]: 82% | Population Pyknosed Nuclei (%) [3]: 14% | Population Tubulin-Different-Phenotype (%) [3]: 45% | Total Cell Count [3]: 208 | Population Apoptotic (%) [4]: 33% | Population Fragmented Nuclei (%) [4]: 48% | Population Healthy Nuclei (%) [4]: 33% | Population Hoechst High Intensity Objects (%) [4]: 20% | Population Membrane Permeable-Phenotype (%) [4]: 12% | Population Mitotic Cells (%) [4]: 66% | Population Normal (%) [4]: 79% | Population Pyknosed Nuclei (%) [4]: 18% | Population Tubulin-Different-Phenotype (%) [4]: 67% | Total Cell Count [4]: 186 | Population Apoptotic (%) [5]: 66% | Population Fragmented Nuclei (%) [5]: 21% | Population Healthy Nuclei (%) [5]: 57% | Population Hoechst High Intensity Objects (%) [5]: 3% | Population Membrane Permeable-Phenotype (%) [5]: 1% | Population Mitochondria Different-Phenotype (%) [5]: 7% | Population Mitotic Cells (%) [5]: 33% | Population Normal (%) [5]: 96% | Population Pyknosed Nuclei (%) [5]: 20% | Population Tubulin-Different-Phenotype (%) [5]: 18% | Total Cell Count [5]: 138 | Population Apoptotic (%) [6]: 30% | Population Fragmented Nuclei (%) [6]: 28% | Population Healthy Nuclei (%) [6]: 50% | Population Membrane Permeable-Phenotype (%) [6]: 8% | Population Mitochondria Different-Phenotype (%) [6]: 20% | Population Mitotic Cells (%) [6]: 69% | Population Pyknosed Nuclei (%) [6]: 21% | Population Tubulin-Different-Phenotype (%) [6]: 41% | Total Cell Count [6]: 204 | Population Apoptotic (%) [7]: 73% | Population Fragmented Nuclei (%) [7]: 23% | Population Healthy Nuclei (%) [7]: 64% | Population Hoechst High Intensity Objects (%) [7]: 12% | Population Membrane Permeable-Phenotype (%) [7]: 0% | Population Mitochondria Different-Phenotype (%) [7]: 5% | Population Mitotic Cells (%) [7]: 26% | Population Normal (%) [7]: 87% | Population Pyknosed Nuclei (%) [7]: 11% | Population Tubulin-Different-Phenotype (%) [7]: 42% | Total Cell Count [7]: 196 | Population Apoptotic (%) [8]: 42% | Population Fragmented Nuclei (%) [8]: 46% | Population Healthy Nuclei (%) [8]: 39% | Population Hoechst High Intensity Objects (%) [8]: 21% | Population Membrane Permeable-Phenotype (%) [8]: 8% | Population Mitochondria Different-Phenotype (%) [8]: 12% | Population Mitotic Cells (%) [8]: 57% | Population Normal (%) [8]: 78% | Population Pyknosed Nuclei (%) [8]: 14% | Population Tubulin-Different-Phenotype (%) [8]: 60% | Total Cell Count [8]: 183 | Population Apoptotic (%) [9]: 59% | Population Fragmented Nuclei (%) [9]: 21% | Population Healthy Nuclei (%) [9]: 56% | Population Hoechst High Intensity Objects (%) [9]: 3% | Population Membrane Permeable-Phenotype (%) [9]: 0% | Population Mitochondria Different-Phenotype (%) [9]: 7% | Population Mitotic Cells (%) [9]: 40% | Population Normal (%) [9]: 96% | Population Pyknosed Nuclei (%) [9]: 21% | Population Tubulin-Different-Phenotype (%) [9]: 34% | Total Cell Count [9]: 127 | Population Apoptotic (%) [10]: 53% | Population Fragmented Nuclei (%) [10]: 33% | Population Healthy Nuclei (%) [10]: 50% | Population Hoechst High Intensity Objects (%) [10]: 5% | Population Membrane Permeable-Phenotype (%) [10]: 9% | Population Mitochondria Different-Phenotype (%) [10]: 19% | Population Mitotic Cells (%) [10]: 46% | Population Normal (%) [10]: 95% | Population Pyknosed Nuclei (%) [10]: 15% | Population Tubulin-Different-Phenotype (%) [10]: 58% | Total Cell Count [10]: 180 | Population Apoptotic (%) [11]: 73% | Population Fragmented Nuclei (%) [11]: 23% | Population Healthy Nuclei (%) [11]: 65% | Population Hoechst High Intensity Objects (%) [11]: 14% | Population Membrane Permeable-Phenotype (%) [11]: 0% | Population Mitochondria Different-Phenotype (%) [11]: 5% | Population Mitotic Cells (%) [11]: 26% | Population Normal (%) [11]: 85% | Population Pyknosed Nuclei (%) [11]: 10% | Population Tubulin-Different-Phenotype (%) [11]: 48% | Total Cell Count [11]: 206 | Population Apoptotic (%) [12]: 53% | Population Fragmented Nuclei (%) [12]: 54% | Population Healthy Nuclei (%) [12]: 35% | Population Hoechst High Intensity Objects (%) [12]: 20% | Population Membrane Permeable-Phenotype (%) [12]: 9% | Population Mitochondria Different-Phenotype (%) [12]: 10% | Population Mitotic Cells (%) [12]: 46% | Population Normal (%) [12]: 79% | Population Pyknosed Nuclei (%) [12]: 9% | Population Tubulin-Different-Phenotype (%) [12]: 61% | Total Cell Count [12]: 193
